Results from ChEMBL document CHEMBL2407075, “Sulphonamido-quinoxalines: search for anticancer agent” (Eur J Med Chem, 2013).

How the values were obtained:
Type in all cases: functional
PC-3 [1] = assay: Growth inhibition of human PC3 cells assessed as cell growth at 10^-4 M after 48 hrs by sulforhodamine B assay; conditions: PC-3, 48 h, read-out: Activity
OVCAR-3 [2] = assay: Growth inhibition of human OVCAR3 cells after 48 hrs by sulforhodamine B assay; conditions: OVCAR-3, 48 h; for CC50: read-out: LC50 (the source's name)
How it was run: (§1)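 Adherent cells in RPMI 1640 with 5% FBS and 2 mM L-glutamine were plated at 5000–40,000 cells/well and grown 24 h. Five concentrations (0.01–100 µM, DMSO stock) were added for 48 h at 37 °C. Cells were fixed with cold TCA (10% final) and stained with SRB, read at 515 nm. GI50 came from log concentration–growth curves against time-zero and control plates.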

UO-31 = assay: Growth inhibition of human UO31 cells after 48 hrs by sulforhodamine B assay; conditions: UO-31, 48 h; for CC50: read-out: LC50 (the source's name)
How it was run: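 NCI-60 screen. Cells grown in RPMI 1640 with 5% FBS and 2 mM L-glutamine, plated at 5000–40,000 cells/well and preincubated 24 h at 37 °C, 5% CO2. A time-zero plate is TCA-fixed at drug addition. DMSO stocks diluted in medium; five concentrations (0.01, 0.1, 1, 10, 100 µM). Exposure 48 h, then cold TCA fixation and 0.4% SRB staining, absorbance at 515 nm. GI50 is taken from the growth-percentage curve relative to time zero and control.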

PC-3 [3] = assay: Growth inhibition of human PC3 cells assessed as cell growth at 10^-5 M after 48 hrs by sulforhodamine B assay; conditions: PC-3, 48 h, read-out: Activity
KM12 = assay: Growth inhibition of human KM12 cells assessed as cell growth at 10^-5 M after 48 hrs by sulforhodamine B assay; conditions: KM12, 48 h, read-out: Activity
BT-549 = assay: Growth inhibition of human BT549 cells assessed as cell growth at 10^-7 M after 48 hrs by sulforhodamine B assay; conditions: BT-549, 48 h, read-out: Activity
How it was run: (§2)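 Five-dose NCI-60 run (0.01, 0.1, 1, 10 and 100 µM, as 10-fold dilutions from a DMSO stock made at 400× the top final level). Cells were grown in RPMI 1640 with 5% FBS and 2 mM glutamine and plated for 24 h. They were then exposed for 48 h at 37 °C and 5% CO2. TCA fixation was followed by SRB staining with A515 read-out. Percent growth was taken relative to time-zero and control plates.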

SW-620 = assay: Growth inhibition of human SW620 cells assessed as cell growth at 10^-8 M after 48 hrs by sulforhodamine B assay; conditions: SW-620, 48 h, read-out: Activity
UACC-257 = assay: Growth inhibition of human UACC257 cells assessed as cell growth at 10^-8 M after 48 hrs by sulforhodamine B assay; conditions: UACC-257, 48 h, read-out: Activity
OVCAR-3 [4] = assay: Growth inhibition of human OVCAR3 cells assessed as cell growth at 10^-6 M after 48 hrs by sulforhodamine B assay; conditions: OVCAR-3, 48 h, read-out: Activity
HL-60(TB) [5] = assay: Growth inhibition of human HL-60(TB) cells assessed as cell growth at 10^-7 M after 48 hrs by sulforhodamine B assay; conditions: HL-60, 48 h, read-out: Activity
How it was run: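 HL-60(TB) suspension cells were treated 48 h at 37 °C within the five-dose series (0.01–100 µM), fixed with 16% final TCA and SRB-stained, read at 515 nm. Percentage growth at each concentration = (Ti−Tz)/(C−Tz)×100, or (Ti−Tz)/Tz×100 when Ti<Tz, with time-zero (Tz) and untreated control (C) plates.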

OVCAR-4 = assay: Growth inhibition of human OVCAR4 cells assessed as cell growth at 10^-6 M after 48 hrs by sulforhodamine B assay; conditions: OVCAR-4, 48 h, read-out: Activity
HL-60(TB) [6] = assay: Growth inhibition of human HL-60(TB) cells after 48 hrs by sulforhodamine B assay; conditions: HL-60, 48 h; for CC50: read-out: LC50 (the source's name)
How it was run: (§3)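 Leukemia suspension cells in RPMI 1640 with 5% FBS and 2 mM L-glutamine were plated at 5000–40,000 cells/well and grown 24 h. Five concentrations (0.01–100 µM) were given for 48 h at 37 °C. Settled cells were fixed with 80% TCA (16% final) and SRB-stained, read at 515 nm. GI50 came from dose–response curves against time-zero and control plates.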

HOP-92 = assay: Growth inhibition of human HOP92 cells after 48 hrs by sulforhodamine B assay; conditions: HOP-92, 48 h; for CC50: read-out: LC50 (the source's name); how it was run: as §1
U-251 = assay: Growth inhibition of human U251 cells assessed as cell growth at 10^-6 M after 48 hrs by sulforhodamine B assay; conditions: U-251, 48 h, read-out: Activity
HT-29 = assay: Growth inhibition of human HT-29 cells assessed as cell growth at 10^-6 M after 48 hrs by sulforhodamine B assay; conditions: HT-29, 48 h, read-out: Activity
How it was run: (§4)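 Five-dose screen at NCI. Cells in RPMI 1640 with 5% FBS and 2 mM L-glutamine, seeded at 5000–40,000 cells/well and grown 24 h at 37 °C, 5% CO2 before dosing, with time-zero plates TCA-fixed. Drug diluted from DMSO stock to 0.01, 0.1, 1, 10 and 100 µM final, 48 h. Cells fixed with cold TCA (10% final), stained with 0.4% SRB and read at 515 nm. Percent growth from Tz, control and test absorbances; GI50, TGI and LC50 from dose-response curves.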

[7] = Growth inhibition of human HCC2998 cells assessed as cell growth at 10^-6 M after 48 hrs by sulforhodamine B assay; conditions: HCC 2998, 48 h, read-out: Activity; how it was run: as §4
MCF7 = assay: Growth inhibition of human MCF7 cells assessed as cell growth at 10^-7 M after 48 hrs by sulforhodamine B assay; conditions: MCF7, 48 h, read-out: Activity
RPMI-8226 = assay: Growth inhibition of human RPMI8226 cells after 48 hrs by sulforhodamine B assay; conditions: RPMI-8226, 48 h; for CC50: read-out: LC50 (the source's name); how it was run: as §3
SNB-19 = assay: Growth inhibition of human SNB19 cells assessed as cell growth at 10^-4 M after 48 hrs by sulforhodamine B assay; conditions: SNB-19, 48 h, read-out: Activity
ACHN [8] = assay: Growth inhibition of human ACHN cells assessed as cell growth at 10^-5 M after 48 hrs by sulforhodamine B assay; conditions: read-out: Activity; how it was run: as §2
HCT-116 = assay: Growth inhibition of human HCT116 cells after 48 hrs by sulforhodamine B assay; conditions: HCT-116, 48 h; for CC50: read-out: LC50 (the source's name); how it was run: as §4
SN12C = assay: Growth inhibition of human SN12C cells assessed as cell growth at 10^-6 M after 48 hrs by sulforhodamine B assay; conditions: read-out: Activity
ACHN [9] = assay: Growth inhibition of human ACHN cells assessed as cell growth at 10^-8 M after 48 hrs by sulforhodamine B assay; conditions: read-out: Activity; how it was run: as §2
NCI-H522 = assay: Growth inhibition of human NCI-H522 cells assessed as cell growth at 10^-5 M after 48 hrs by sulforhodamine B assay; conditions: NCI-H522, 48 h, read-out: Activity

Structure (SMILES) | growth at 100 µM (PC-3 [1]) | CC50 (OVCAR-3 [2]) | CC50 (UO-31) | growth at 10 µM (PC-3 [3]) | growth at 10 µM (KM12) | growth at 0.1 µM (BT-549) | growth at 0.01 µM (SW-620) | growth at 0.01 µM (UACC-257) | growth at 1 µM (OVCAR-3 [4]) | growth at 0.1 µM (HL-60(TB) [5]) | growth at 1 µM (OVCAR-4) | GI50 (HL-60(TB) [6]) | CC50 (HL-60(TB) [6]) | GI50 (HOP-92) | CC50 (HOP-92) | growth at 1 µM (U-251) | growth at 1 µM (HT-29) | growth at 1 µM [7] | growth at 0.1 µM (MCF7) | GI50 (RPMI-8226) | further results
O=S(=O)(Nc1ccccn1)c1ccc2nc(-c3ccccc3)c(-c3ccccc3)nc2c1 | 23% | > 100000 nM | > 100000 nM | -12% | 6% | 81% | 101% | 96% | 92% | 97% | 82% | 1710 nM | > 100000 nM | 1940 nM | > 100000 nM | 84% | 79% | 100% | 96% | 1110 nM | GI50 (OVCAR-3 [2]): 2170 nM; CC50 (RPMI-8226): > 100000 nM; growth at 100 µM (SNB-19): 62%; growth at 10 µM (ACHN [8]): 6%; GI50 (HCT-116): 2170 nM; TGI (HCT-116): > 100000 nM; CC50 (HCT-116): > 100000 nM; growth at 1 µM (SN12C): 91%; growth at 0.01 µM (ACHN [9]): 99%; growth at 10 µM (NCI-H522): -42%
O=S(=O)(Nc1ccc(Cl)cc1)c1ccc2nc(-c3ccccc3)c(-c3ccccc3)nc2c1 | 42% | > 100000 nM | > 100000 nM | -12% | 5% | 81% | 93% | 94% | 94% | 99% | 76% | 2090 nM | > 100000 nM | 2030 nM | > 100000 nM | 87% | 85% | 102% | 95% | 1430 nM | TGI (UO-31): > 100000 nM; CC50 (RPMI-8226): > 100000 nM; growth at 100 µM (SNB-19): 83%; growth at 10 µM (ACHN [8]): 6%; TGI (HCT-116): > 100000 nM; CC50 (HCT-116): > 100000 nM; growth at 1 µM (SN12C): 93%; growth at 0.01 µM (ACHN [9]): 102%; growth at 10 µM (NCI-H522): -34%
